pIC50: −log10 of the molar value. The source made the active and inactive calls. The calls are words filed in the database; no cut-off is given here.
Columns and labels:
[1] = Antiproliferative activity against human EAhy926 cells measured after 48 hrs by MTT assay; format: functional, cell-based; settings: EA.hy 926, 48 h
EA.hy 926 [2] = test: Antiangiogenic activity against human EAhy926 cells assessed as inhibition of VEGF-induced capillary-like tube formation measured after 24 hrs by phase contrast microscopic analysis; format: functional, cell-based
In short: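 EA.HY926 cells were plated on Matrigel-coated wells and treated for 24 h at 0.3–30. Capillary-like tubules with multicentric junctions were scored by imaging against compound-free controls.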

EA.hy 926 [3] = test: Antimigratory activity against human EAhy926 cells assessed as inhibition of VEGF-induced cell migration incubated for 24 hrs by wound healing assay; format: functional, cell-based
In short: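 Wound-healing scratch assay in EA.HY926 endothelial cells with VEGF stimulation. Compound tested across 0.3 to 30, with Endostar as positive control. Migration was compared against untreated cells.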

Gallus gallus = organism: Gallus gallus; test: Antiangiogenic activity against 5-day-old chicken egg chorioallantoic membrane at 0.3 to 30 uM/disc incubated for 48 hrs by microscopic analysis; format: functional, tissue-based
[4] = Aqueous solubility of the compound; format: physicochemical

| Structure (SMILES) | pIC50 [1] | other results |
| --- | --- | --- |
| COc1ccc(/C=C\c2cc(OC)c(OC)c(OC)c2)cc1OP(=O)(O)O [FOSBRETABULIN] | 5.19 |  |
| CCCCn1c2ccccc2c2ccnc(CNCCCCCNCc3nccc4c5ccccc5n(CCCC)c34)c21 | 5.67 | inhibition (EA.hy 926 [2]): Dose-dependent effect; inhibition (EA.hy 926 [3]): Dose-dependent effect; Activity (Gallus gallus): Active |
| c1ccc(CCCn2c3ccccc3c3ccnc(CNCCCNCc4nccc5c6ccccc6n(CCCc6ccccc6)c45)c32)cc1 | 5.03 |  |
| CCCCn1c2ccccc2c2ccnc(CNCCCNCc3nccc4c5ccccc5n(CCCC)c34)c21 | 5.08 |  |
| Cl.c1ccc2c(c1)[nH]c1c(CNCCCCNCc3nccc4c3[nH]c3ccccc34)nccc12 | 4.59 | solubility [4]: > 10000 µg/mL |
| CCCCn1c2ccccc2c2ccnc(CNCCCCCCNCc3nccc4c5ccccc5n(CCCC)c34)c21 | 5.53 |  |
| Cn1c2ccccc2c2ccnc(CNCCCCNCc3nccc4c5ccccc5n(C)c34)c21 | 4.77 |  |
| CCn1c2ccccc2c2ccnc(CNCCCCNCc3nccc4c5ccccc5n(CC)c34)c21 | 5.27 |  |
| c1ccc(CCCn2c3ccccc3c3ccnc(CNCCCCCCNCc4nccc5c6ccccc6n(CCCc6ccccc6)c45)c32)cc1 | 5.49 |  |
| CC(C)Cn1c2ccccc2c2ccnc(CNCCCCNCc3nccc4c5ccccc5n(CC(C)C)c34)c21 | 5.09 |  |
| Fc1ccc(Cn2c3ccccc3c3ccnc(CNCCCNCc4nccc5c6ccccc6n(Cc6ccc(F)cc6)c45)c32)cc1 | 5.05 |  |
| CC(C)n1c2ccccc2c2ccnc(CNCCCCCCNCc3nccc4c5ccccc5n(C(C)C)c34)c21 | 5.07 |  |
| CCCCn1c2ccccc2c2ccnc(CNCCCCNCc3nccc4c5ccccc5n(CCCC)c34)c21 | 5.36 |  |
| c1ccc(Cn2c3ccccc3c3ccnc(CNCCCNCc4nccc5c6ccccc6n(Cc6ccccc6)c45)c32)cc1 | 5.05 |  |
| c1ccc(CCCn2c3ccccc3c3ccnc(CNCCCCCNCc4nccc5c6ccccc6n(CCCc6ccccc6)c45)c32)cc1 | 5.56 |  |
| CCCCCCn1c2ccccc2c2ccnc(CNCCCCCNCc3nccc4c5ccccc5n(CCCCCC)c34)c21 | 5.29 |  |
| CCCCCCn1c2ccccc2c2ccnc(CNCCCNCc3nccc4c5ccccc5n(CCCCCC)c34)c21 | 5.03 |  |
| Clc1cccc(Cn2c3ccccc3c3ccnc(CNCCCCCNCc4nccc5c6ccccc6n(Cc6cccc(Cl)c6)c45)c32)c1 | 5.33 |  |
| Cn1c2ccccc2c2ccnc(CNCCCCCCNCc3nccc4c5ccccc5n(C)c34)c21 | 4.94 |  |
| CCCCCCn1c2ccccc2c2ccnc(CNCCCCCCNCc3nccc4c5ccccc5n(CCCCCC)c34)c21 | 5.09 |  |
| Fc1ccc(Cn2c3ccccc3c3ccnc(CNCCCCNCc4nccc5c6ccccc6n(Cc6ccc(F)cc6)c45)c32)cc1 | 5.30 |  |
| CCn1c2ccccc2c2ccnc(CNCCCNCc3nccc4c5ccccc5n(CC)c34)c21 | 5.11 |  |
| c1ccc2c(c1)[nH]c1c(CNCCCCCNCc3nccc4c3[nH]c3ccccc34)nccc12 | 4.84 |  |
| CC(C)Cn1c2ccccc2c2ccnc(CNCCCCCCNCc3nccc4c5ccccc5n(CC(C)C)c34)c21 | 5.26 |  |
| CCCCCCn1c2ccccc2c2ccnc(CNCCCCNCc3nccc4c5ccccc5n(CCCCCC)c34)c21 | 5.05 |  |
| c1ccc(Cn2c3ccccc3c3ccnc(CNCCCCCCNCc4nccc5c6ccccc6n(Cc6ccccc6)c45)c32)cc1 | 5.42 |  |
| c1ccc(CCCn2c3ccccc3c3ccnc(CNCCCCNCc4nccc5c6ccccc6n(CCCc6ccccc6)c45)c32)cc1 | 5.32 |  |
| CCCCCCCCn1c2ccccc2c2ccnc(CNCCCCNCc3nccc4c5ccccc5n(CCCCCCCC)c34)c21 | 5.03 |  |
| CCCCCCCCn1c2ccccc2c2ccnc(CNCCCCCNCc3nccc4c5ccccc5n(CCCCCCCC)c34)c21 | 5.10 |  |

From ChEMBL document CHEMBL3875148, “Synthesis and biological evaluation of novel alkyl diamine linked bivalent β-carbolines as angiogenesis inhibitors” (Eur J Med Chem, 2016)
